pEC50: −log10 of the molar value.
Legend:
Calf thymus DNA = assay: Binding affinity against calf-thymus DNA at pH 7.4; assay type: nucleic-acid assay; conditions: Bos taurus
How it was run: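 Fluorimetric competition at pH 7.4, 25 °C. Monomers: 10^-5 M compound with calf thymus DNA (4 µg/mL), titrated with ethidium bromide (ex 546/em 590 nm), Scatchard analysis. Dimers: ethidium dimer (6.4 × 10^-7 M) with DNA (1.6 × 10^-6 M bp) equilibrated 24 h with varied compound (ex 540/em 610 nm); constant fitted from displacement curves with site size n.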

L1210 [1] = assay: In vivo antitumor activity in L1210 (mouse leukemia) inoculated mice (optimal dose).; assay type: functional
How it was run: (§1)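 DBA2 mice (20–30/group) received 10^5 L1210 cells ip. Compound was given ip 24 h later; controls received solvent vehicle. Deaths were recorded daily, and survivors beyond 45 days were counted as cured. T/C% = treated/control mean survival time × 100. MTD was the highest dose causing no deaths; OD was the optimal dose.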

L1210 [2] = assay: (§2) In vivo maximum tolerate dose in L1210 (mouse leukemia) inoculated mice.; assay type: functional
How it was run: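 L1210-bearing DBA2 mice (10^5 cells ip), drug given ip 24 h after inoculation. Acute toxicity by usual procedure; MTD taken as highest dose administered without causing animal death, in mg/kg.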

Mus musculus [3] = assay: In vivo change in mean survival time in L1210 (mouse leukemia) inoculated mice.; assay type: functional
How it was run: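 DBA2 mice given 10^5 L1210 cells ip; 24 h later single ip dose of drug, controls given same volume of solvent; 20–30 animals/group. Deaths recorded daily; survivors beyond 45 days counted cured. Value is treated mean survival time over control mean survival time ×100 (T/C %).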

L1210 [4] = assay: In vitro inhibition of L1210 (mouse leukemia) cell cloning efficiency.; assay type: functional
How it was run: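 After 24 h drug exposure, L1210 cells were diluted to 250 and 500 cells/mL and plated in Noble agar. Plates were held 14 days at 37 °C in 5% CO2, and colonies >0.2 mm were counted. Triplicates were run per concentration. CE37, the concentration reducing cloning efficiency to 0.37, came from dose–response curves.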

L1210 [5] = assay: In vitro cellular toxicity against L1210 (mouse leukemia) cells.; assay type: functional; conditions: read-out: ED50 (the source's name)
How it was run: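 Exponentially growing L1210 cells (1 × 10^5/mL) exposed 24 h at 37 °C in RPMI 1640 with 10% fetal calf serum at a range of concentrations. Total cells counted by flow cytometer. Duplicate treated cultures were expressed as % of triplicate untreated controls. ED50 came from linear regression of residual % versus log concentration.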

Mus musculus [6] = assay: In vivo change in mean survival time in L1210 (mouse leukemia) inoculated mice (Not significant).; assay type: functional, organism-based; how it was run: as §1
L1210 [7] = assay: as §2; assay type: functional; how it was run: as §1; remark: listed apart in the source

| Compound | K (Calf thymus DNA) [M⁻¹] | OD (L1210 [1]) [mg/kg] | MTD (L1210 [2]) [mg/kg] | T/C (Mus musculus [3]) [%] | CE37 (L1210 [4]) [µM] | pEC50 (L1210 [5]) | T/C (Mus musculus [6]) | Optimal dose (L1210 [1]) [mg/kg] | Dose (L1210 [7]) [mg/kg] |
| --- | --- | --- | --- | --- | --- | --- | --- | --- | --- |
| COc1ccc2[nH]c3ccc4cc(NCCN5CCC(C6CCN(CCNc7ccc8c(ccc9[nH]c%10ccc(OC)cc%10c98)c7)CC6)CC5)ccc4c3c2c1.Cl.Cl | 3e+06 | 20 | 100 | 130 | – | – | – | – | – |
| COc1ccc2c(c1)c1c3cc(NCCN4CCC(C5CCN(CCNc6ccc7cc(C)c8c(c7c6)c6cc(OC)ccc6n8C)CC5)CC4)ccc3cc(C)c1n2C.Cl.Cl | 1e+08 | – | – | – | 10.9 | 5.49 | – | – | – |
| CNc1ccc2ccc3c(c2c1)c1cc(OC)ccc1n3C.I | 700000 | 17 | 25 | 122 | 0.74 | 6.66 | – | – | – |
| CNc1ccc2ccc3[nH]c4ccc(OC)cc4c3c2c1.I | 290000 | 25 | 50 | – | 0.77 | 6.02 | Not significant | – | – |
| CNc1ccc2c(C)cc3[nH]c4ccc(OC)cc4c3c2c1.I | 60000 | – | – | – | 3.71 | < 5.60 | – | – | – |
| CNc1ccc2c(ccc3[nH]c4ccc(OC)cc4c32)c1.I | 200000 | 25 | 50 | – | – | < 5.60 | Not significant | – | – |
| COc1ccc2c(c1)c1c3cc(NCCN4CCCCC4)ccc3cc(C)c1n2C.Cl | 610000 | 10 | 10 | – | – | 6.36 | Not significant | – | – |
| COc1ccc2[nH]c3ccc4ccc(NCCN5CCCCC5)cc4c3c2c1.Cl | 540000 | 5 | 10 | – | 0.14 | 6.60 | Not significant | – | – |
| COc1ccc2c(c1)c1c3cc(NCCN4CCC(C5CCN(CCNc6ccc7ccc8c(c7c6)c6cc(OC)ccc6n8C)CC5)CC4)ccc3ccc1n2C.Cl.Cl | 2e+07 | 2.5 | 10 | 178 | 0.006 | 6.44 | – | – | – |
| COc1ccc2[nH]c3cc(C)c4ccc(NCCN5CCC(C6CCN(CCNc7ccc8c(C)cc9[nH]c%10ccc(OC)cc%10c9c8c7)CC6)CC5)cc4c3c2c1.Cl.Cl | 5e+06 | 2 | 6 | 120 | 0.42 | < 6.00 | – | – | – |
| CNc1ccc2cc(C)c3[nH]c4ccc(OC)cc4c3c2c1.I | 180000 | – | – | 125 | 0.03 | 7.22 | – | 25 | 50 |
| CNc1ccc2c(c1)cc(C)c1[nH]c3ccc(OC)cc3c12.I | 300000 | – | – | – | 0.15 | 6.52 | – | – | – |
| CNc1ccc2cc(C)c3c(c2c1)c1cc(OC)ccc1n3C.I | 1e+06 | – | – | – | 0.6 | 6.66 | – | – | – |
| CNc1cccc2c1ccc1[nH]c3ccc(OC)cc3c12.I | 40000 | – | – | – | >2.5 | 4.72 | – | – | – |
| COc1ccc2[nH]c3cc(C)c4ccc(NCCN5CCCCC5)cc4c3c2c1 | 100000 | – | – | – | – | 5.65 | – | – | – |
| CNc1cccc2c1cc(C)c1[nH]c3ccc(OC)cc3c12.I | 61000 | – | – | – | >2.5 | < 5.60 | – | – | – |
| COc1ccc2[nH]c3c(C)cc4ccc(NCCN5CCC(C6CCN(CCNc7ccc8cc(C)c9[nH]c%10ccc(OC)cc%10c9c8c7)CC6)CC5)cc4c3c2c1.Cl.Cl | 5e+08 | – | 11 | 172 | 0.01 | 6.43 | – | – | – |
| COc1ccc2c(c1)c1c3cc(NCCN4CCCCC4)ccc3ccc1n2C.Cl | 1.2e+06 | 5 | 10 | – | 3.36 | 6.17 | Not significant | – | – |
| COc1ccc2[nH]c3c(C)cc4cc(NCCN5CCC(C6CCN(CCNc7ccc8c(c7)cc(C)c7[nH]c9ccc(OC)cc9c78)CC6)CC5)ccc4c3c2c1.Cl.Cl | 1e+07 | – | – | – | 0.6 | < 6.00 | – | – | – |
| COc1ccc2[nH]c3ccc4ccc(NCCN5CCC(C6CCN(CCNc7ccc8ccc9[nH]c%10ccc(OC)cc%10c9c8c7)CC6)CC5)cc4c3c2c1.CS(=O)(=O)O.CS(=O)(=O)O | 1e+07 | 10 | 10 | 182 | 0.024 | 6.72 | – | – | – |
| CNc1ccc2c(ccc3c2c2cc(OC)ccc2n3C)c1.I | 310000 | 75 | 150 | 115 | – | 5.65 | – | – | – |
| COc1ccc2c(c1)c1c3ccc(NCCN4CCC(C5CCN(CCNc6ccc7c(ccc8c7c7cc(OC)ccc7n8C)c6)CC5)CC4)cc3ccc1n2C.Cl.Cl | 6e+06 | 7.5 | 15 | – | 3.93 | – | Not significant | – | – |
| COc1ccc2[nH]c3c(C)cc4ccc(NCCN5CCCCC5)cc4c3c2c1.Cl | 930000 | 5 | 23 | 123 | 0.1 | 6.96 | – | – | – |

From ChEMBL document CHEMBL1123643, “Modulation of the antitumor activity by methyl substitutions in the series of 7H-pyridocarbazole monomers and dimers” (1987)
